Legend:
[1] = target: Mitogen-activated protein kinase 14 (Homo sapiens) (UniProt Q16539); assay: Inhibition of p38alpha assessed as residual activity at 10 uM
In short: (§1)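 Panel screen by radioactive kinase assay at a single inhibitor concentration. Score is the percent activity remaining relative to DMSO controls (100%).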

[2] = target: T1, Dual specificity tyrosine-phosphorylation-regulated kinase 3 (Homo sapiens) (UniProt O43781); assay: Inhibition of DYRK3 assessed as residual activity at 10 uM
T1 sequence (whole entry): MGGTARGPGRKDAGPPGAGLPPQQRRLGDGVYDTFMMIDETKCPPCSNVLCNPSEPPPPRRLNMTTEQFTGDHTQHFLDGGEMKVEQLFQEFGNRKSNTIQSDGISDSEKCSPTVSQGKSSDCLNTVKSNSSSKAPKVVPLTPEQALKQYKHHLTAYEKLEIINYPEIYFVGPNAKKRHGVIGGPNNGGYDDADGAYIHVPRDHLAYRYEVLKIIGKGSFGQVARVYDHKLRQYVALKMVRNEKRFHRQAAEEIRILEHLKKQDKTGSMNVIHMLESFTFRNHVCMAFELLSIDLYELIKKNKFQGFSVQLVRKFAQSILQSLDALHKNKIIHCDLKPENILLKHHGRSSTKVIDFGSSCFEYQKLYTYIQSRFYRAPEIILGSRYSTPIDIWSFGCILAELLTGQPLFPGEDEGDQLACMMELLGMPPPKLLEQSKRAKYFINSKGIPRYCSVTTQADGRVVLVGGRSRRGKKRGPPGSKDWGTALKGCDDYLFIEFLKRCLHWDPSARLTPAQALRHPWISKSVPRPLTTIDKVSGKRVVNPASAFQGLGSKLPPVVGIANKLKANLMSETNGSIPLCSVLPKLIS
In short: (§2)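 Kinase panel screen run as a radioactive activity assay at single compound concentration. Score reported as percent activity remaining relative to DMSO controls (100%).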

[3] = target: Ribosomal protein S6 kinase alpha-3 (Homo sapiens) (UniProt P51812); assay: Inhibition of RSK2 assessed as residual activity at 10 uM; in short: as §1
[4] = target: T2, Inhibitor of nuclear factor kappa-B kinase subunit beta (Homo sapiens) (UniProt O14920); assay: Inhibition of IKK-beta assessed as residual activity at 10 uM; in short: as §2
T2 sequence (whole entry): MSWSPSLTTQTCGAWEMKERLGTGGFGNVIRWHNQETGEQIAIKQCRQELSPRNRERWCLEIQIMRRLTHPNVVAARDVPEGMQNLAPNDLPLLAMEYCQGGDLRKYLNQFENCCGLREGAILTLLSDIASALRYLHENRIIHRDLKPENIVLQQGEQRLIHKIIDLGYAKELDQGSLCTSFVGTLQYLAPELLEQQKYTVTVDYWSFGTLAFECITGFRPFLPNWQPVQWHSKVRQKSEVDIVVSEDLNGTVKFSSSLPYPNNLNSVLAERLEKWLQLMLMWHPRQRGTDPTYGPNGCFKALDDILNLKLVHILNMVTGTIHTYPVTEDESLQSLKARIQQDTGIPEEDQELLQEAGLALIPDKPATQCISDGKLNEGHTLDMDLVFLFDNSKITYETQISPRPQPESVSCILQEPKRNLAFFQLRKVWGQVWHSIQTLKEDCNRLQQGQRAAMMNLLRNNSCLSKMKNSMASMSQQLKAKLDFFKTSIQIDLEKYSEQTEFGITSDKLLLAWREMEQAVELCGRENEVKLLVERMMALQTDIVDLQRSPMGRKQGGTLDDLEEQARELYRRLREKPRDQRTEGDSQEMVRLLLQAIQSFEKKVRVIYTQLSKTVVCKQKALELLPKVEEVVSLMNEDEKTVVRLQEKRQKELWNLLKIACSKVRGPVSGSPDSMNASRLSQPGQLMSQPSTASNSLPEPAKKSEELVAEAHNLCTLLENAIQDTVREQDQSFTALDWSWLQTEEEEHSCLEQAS

[5] = target: Ribosomal protein S6 kinase alpha-5 (Homo sapiens) (UniProt O75582); assay: Inhibition of MSK1 assessed as residual activity at 10 uM; in short: as §1
[6] = target: T3, Aurora kinase A (Homo sapiens) (UniProt O14965); assay: Inhibition of aurora A assessed as residual activity at 10 uM; in short: as §1
T3 sequence (whole entry): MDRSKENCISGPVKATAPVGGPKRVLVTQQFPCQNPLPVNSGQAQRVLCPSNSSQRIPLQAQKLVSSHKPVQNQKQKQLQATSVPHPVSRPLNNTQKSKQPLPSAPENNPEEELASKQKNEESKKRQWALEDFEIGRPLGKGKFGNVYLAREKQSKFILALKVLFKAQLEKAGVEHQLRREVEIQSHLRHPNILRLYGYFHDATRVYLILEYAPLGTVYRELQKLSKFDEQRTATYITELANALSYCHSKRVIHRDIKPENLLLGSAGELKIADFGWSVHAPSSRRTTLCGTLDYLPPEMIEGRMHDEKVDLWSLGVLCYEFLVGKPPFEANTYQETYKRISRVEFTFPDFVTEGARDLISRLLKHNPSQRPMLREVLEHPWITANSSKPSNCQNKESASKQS

[7] = target: T4, Serine/threonine-protein kinase Nek2 (Homo sapiens) (UniProt P51955); assay: Inhibition of NEK2A assessed as residual activity at 10 uM; in short: as §1
T4 sequence (whole entry): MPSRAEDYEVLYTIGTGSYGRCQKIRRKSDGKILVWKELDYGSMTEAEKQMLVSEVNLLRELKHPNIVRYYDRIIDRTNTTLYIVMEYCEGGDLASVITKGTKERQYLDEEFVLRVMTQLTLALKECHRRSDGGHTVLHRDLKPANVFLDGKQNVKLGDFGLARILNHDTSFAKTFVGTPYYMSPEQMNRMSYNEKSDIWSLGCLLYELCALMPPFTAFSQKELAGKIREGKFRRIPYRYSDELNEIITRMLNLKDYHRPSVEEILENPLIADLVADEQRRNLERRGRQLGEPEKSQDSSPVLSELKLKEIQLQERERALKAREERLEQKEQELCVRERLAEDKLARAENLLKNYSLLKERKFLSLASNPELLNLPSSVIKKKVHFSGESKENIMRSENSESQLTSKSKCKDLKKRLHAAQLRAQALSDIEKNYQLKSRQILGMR

Chain of Ribosomal protein S6 kinase alpha-3 (Homo sapiens) (P51812 whole entry): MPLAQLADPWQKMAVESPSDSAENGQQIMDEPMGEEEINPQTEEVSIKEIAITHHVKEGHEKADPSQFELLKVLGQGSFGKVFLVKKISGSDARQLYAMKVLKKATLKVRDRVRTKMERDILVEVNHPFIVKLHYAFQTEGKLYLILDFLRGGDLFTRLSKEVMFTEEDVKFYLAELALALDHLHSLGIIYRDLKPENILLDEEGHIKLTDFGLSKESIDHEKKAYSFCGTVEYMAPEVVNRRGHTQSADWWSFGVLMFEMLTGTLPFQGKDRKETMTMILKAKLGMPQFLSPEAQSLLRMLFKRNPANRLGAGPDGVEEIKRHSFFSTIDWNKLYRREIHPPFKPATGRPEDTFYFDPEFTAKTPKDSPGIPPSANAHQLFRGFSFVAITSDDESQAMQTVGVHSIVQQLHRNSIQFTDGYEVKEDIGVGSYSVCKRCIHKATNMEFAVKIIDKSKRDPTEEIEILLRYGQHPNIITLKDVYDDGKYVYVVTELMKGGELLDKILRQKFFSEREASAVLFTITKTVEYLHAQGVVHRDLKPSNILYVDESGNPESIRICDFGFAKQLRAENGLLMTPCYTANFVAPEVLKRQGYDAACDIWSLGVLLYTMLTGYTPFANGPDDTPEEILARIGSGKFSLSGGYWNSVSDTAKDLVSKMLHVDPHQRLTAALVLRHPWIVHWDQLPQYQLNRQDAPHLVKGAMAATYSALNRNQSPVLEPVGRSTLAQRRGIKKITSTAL
Chain of Mitogen-activated protein kinase 14 (Homo sapiens) (Q16539 whole entry): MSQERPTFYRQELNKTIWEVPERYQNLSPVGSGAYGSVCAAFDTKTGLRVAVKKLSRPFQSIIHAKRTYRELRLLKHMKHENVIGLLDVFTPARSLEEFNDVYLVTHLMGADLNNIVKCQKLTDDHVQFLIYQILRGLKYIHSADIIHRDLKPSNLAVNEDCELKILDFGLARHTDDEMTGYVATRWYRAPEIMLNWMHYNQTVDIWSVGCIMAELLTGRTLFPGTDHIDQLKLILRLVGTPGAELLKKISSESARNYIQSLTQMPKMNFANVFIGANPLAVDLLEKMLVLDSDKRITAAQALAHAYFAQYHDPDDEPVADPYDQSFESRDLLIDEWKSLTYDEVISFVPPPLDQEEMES
Chain of Ribosomal protein S6 kinase alpha-5 (Homo sapiens) (O75582 whole entry, looked up): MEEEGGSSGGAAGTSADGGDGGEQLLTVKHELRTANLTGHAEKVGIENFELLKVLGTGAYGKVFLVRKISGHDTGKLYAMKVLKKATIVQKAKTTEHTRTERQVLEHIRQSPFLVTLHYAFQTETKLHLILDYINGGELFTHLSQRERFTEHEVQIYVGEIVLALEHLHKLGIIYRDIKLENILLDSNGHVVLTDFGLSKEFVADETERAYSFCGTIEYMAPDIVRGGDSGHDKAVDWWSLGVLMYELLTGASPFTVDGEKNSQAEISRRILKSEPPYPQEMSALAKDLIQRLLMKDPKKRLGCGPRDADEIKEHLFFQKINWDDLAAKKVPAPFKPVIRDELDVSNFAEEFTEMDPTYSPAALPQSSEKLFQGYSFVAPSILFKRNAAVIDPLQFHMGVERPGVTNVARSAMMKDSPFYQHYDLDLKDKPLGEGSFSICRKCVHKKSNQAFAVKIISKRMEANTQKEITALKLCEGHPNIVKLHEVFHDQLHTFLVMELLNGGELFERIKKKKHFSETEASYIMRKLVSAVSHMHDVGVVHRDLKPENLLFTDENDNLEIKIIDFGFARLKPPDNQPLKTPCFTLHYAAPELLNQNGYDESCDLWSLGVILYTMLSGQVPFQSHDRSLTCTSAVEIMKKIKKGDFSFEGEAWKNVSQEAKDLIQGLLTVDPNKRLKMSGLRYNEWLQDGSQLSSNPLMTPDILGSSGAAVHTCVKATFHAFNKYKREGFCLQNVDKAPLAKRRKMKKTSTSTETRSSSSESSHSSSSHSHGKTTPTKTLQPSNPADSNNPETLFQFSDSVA

Activity [1] [%]	Activity [2] [%]	Activity [3] [%]	Activity [4] [%]	Activity [5] [%]	Activity [6] [%]	Activity [7] [%]	Structure (SMILES)
81	75	87	79	95	79	98	CN(C)C/C=C/C(=O)Nc1ccc2c(C#N)cnc(Nc3cccc(Br)c3)c2c1
58	81	71	88	81	80	100	CN1CCN(CCC(=O)Nc2ccc3c(C#N)cnc(Nc4cccc(Br)c4)c3c2)CC1
71	73	82	84	86	94	100	CN(C)CCCC(=O)Nc1ccc2c(C#N)cnc(Nc3cccc(Br)c3)c2c1
